Reference: ChEMBL document CHEMBL1145300, “Design, synthesis, and anti-inflammatory activity both in vitro and in vivo of new betulinic acid analogues having an enone functionality in ring A” (Bioorg Med Chem Lett, 2006)
Calls of active or inactive are those of the source. No cut-off for these calls is given here.

Columns and labels:
RAW = assay: Inhibition of nitric oxide production in IFN-gamma stimulated RAW 264.7 cells; assay type: functional, cell-based; details: Mus musculus
[1] = target: T1, Heme oxygenase 1 (Mus musculus) (UniProt P14901); assay: Induction of liver HO1 in CD1 mouse at 2 uM, po after 6 hrs; assay type: organism-based
T1 sequence (whole entry): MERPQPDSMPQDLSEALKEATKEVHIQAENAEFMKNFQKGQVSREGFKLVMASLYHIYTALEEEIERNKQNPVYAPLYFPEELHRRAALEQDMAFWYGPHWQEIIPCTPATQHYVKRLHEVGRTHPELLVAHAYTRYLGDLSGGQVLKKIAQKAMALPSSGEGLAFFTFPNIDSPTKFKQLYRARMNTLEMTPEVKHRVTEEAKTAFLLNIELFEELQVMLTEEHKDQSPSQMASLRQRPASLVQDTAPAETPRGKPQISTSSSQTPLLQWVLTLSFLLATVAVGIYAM
Outline: (§1)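 Male CD-1 mice, 3 per group, were given a single oral gavage of 2 μmole triterpenoid in DMSO. The read-out was heme oxygenase-1 (HO-1) induction in the liver.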

Mus musculus = assay: Antiinflammatory activity in CD1 mouse at 2 uM, po; assay type: functional, organism-based; outline: as §1

Row | Structure (SMILES) | IC50 (RAW) | also measured
1 | C=C(C)[C@@H]1CC[C@]2(C(=O)OC)CC[C@]3(C)C(CC[C@@H]4[C@@]5(C)C=C(C#N)C(=O)C(C)(C)[C@@H]5CC[C@]43C)[C@@H]12 (stereo partly drawn) | 30 nM | 
2 | C=C(C)[C@@H]1CC[C@]2(C(=O)n3ccnc3C)CC[C@]3(C)C(CC[C@@H]4[C@@]5(C)C=C(C#N)C(=O)C(C)(C)[C@@H]5CC[C@]43C)[C@@H]12 (stereo partly drawn) | 50 nM | 
3 | C=C(C)[C@@H]1CC[C@]2(C(=O)n3ccnc3)CC[C@]3(C)C(CC[C@@H]4[C@@]5(C)C=C(C#N)C(=O)C(C)(C)[C@@H]5CC[C@]43C)[C@@H]12 (stereo partly drawn) | 30 nM | Activity [1]: Active; Activity (Mus musculus): Active
4 | C=C(C)[C@@H]1CC[C@]2(C(=O)NC)CC[C@]3(C)C(CC[C@@H]4[C@@]5(C)C=C(C#N)C(=O)C(C)(C)[C@@H]5CC[C@]43C)[C@@H]12 (stereo partly drawn) | 50 nM | 
5 | C=C(CO)[C@@H]1CC[C@]2(C(=O)OC)CC[C@]3(C)C(CC[C@@H]4[C@@]5(C)C=C(C(=O)OC)C(=O)C(C)(C)[C@@H]5CC[C@]43C)[C@@H]12 (stereo partly drawn) | 1000 nM | 
6 | C=C(CF)[C@@H]1CC[C@]2(C(=O)OC)CC[C@]3(C)C(CC[C@@H]4[C@@]5(C)C=C(C(=O)O)C(=O)C(C)(C)[C@@H]5CC[C@]43C)[C@@H]12 (stereo partly drawn) | 300 nM | 
7 | C=C(C)[C@@H]1CC[C@]2(C(=O)O)CC[C@]3(C)[C@H](CC[C@@H]4[C@@]5(C)CC[C@H](O)C(C)(C)[C@@H]5CC[C@]43C)[C@@H]12 |  | Activity (RAW): inactive
8 | C=C(CF)[C@@H]1CC[C@]2(C(=O)OC)CC[C@]3(C)C(CC[C@@H]4[C@@]5(C)C=C(C(=O)OC)C(=O)C(C)(C)[C@@H]5CC[C@]43C)[C@@H]12 (stereo partly drawn) | 300 nM | 
9 | C=C(CO)[C@@H]1CC[C@]2(C(=O)OC)CC[C@]3(C)C(CC[C@@H]4[C@@]5(C)C=C(C(=O)O)C(=O)C(C)(C)[C@@H]5CC[C@]43C)[C@@H]12 (stereo partly drawn) | 900 nM | 
10 | C=C(C)[C@@H]1CC[C@]2(C(=O)n3ccnc3CC)CC[C@]3(C)C(CC[C@@H]4[C@@]5(C)C=C(C#N)C(=O)C(C)(C)[C@@H]5CC[C@]43C)[C@@H]12 (stereo partly drawn) | 30 nM | 
11 | C=C(C)[C@@H]1CC[C@]2(C(N)=O)CC[C@]3(C)C(CC[C@@H]4[C@@]5(C)C=C(C#N)C(=O)C(C)(C)[C@@H]5CC[C@]43C)[C@@H]12 (stereo partly drawn) | 30 nM | 
12 | C=C(C)[C@@H]1CC[C@]2(C(=O)OC)CC[C@]3(C)C(CC[C@@H]4[C@@]5(C)C=C(C(=O)O)C(=O)C(C)(C)[C@@H]5CC[C@]43C)[C@@H]12 (stereo partly drawn) | 300 nM | 
13 | C=C(C)[C@@H]1CC[C@]2(C(=O)O)CC[C@]3(C)C(CC[C@@H]4[C@@]5(C)C=C(C#N)C(=O)C(C)(C)[C@@H]5CC[C@]43C)[C@@H]12 (stereo partly drawn) | 200 nM | 
14 | C=C(C)[C@@H]1CC[C@]2(C(=O)OC)CC[C@]3(C)C(CC[C@@H]4[C@@]5(C)C=C(C(=O)OC)C(=O)C(C)(C)[C@@H]5CC[C@]43C)[C@@H]12 (stereo partly drawn) | 600 nM | 
15 | C=C(C)[C@@H]1CC[C@]2(C(=O)N(C)C)CC[C@]3(C)C(CC[C@@H]4[C@@]5(C)C=C(C#N)C(=O)C(C)(C)[C@@H]5CC[C@]43C)[C@@H]12 (stereo partly drawn) | 30 nM | 
16 | C=C(C)[C@@H]1CC[C@]2(C(=O)OCC)CC[C@]3(C)C(CC[C@@H]4[C@@]5(C)C=C(C#N)C(=O)C(C)(C)[C@@H]5CC[C@]43C)[C@@H]12 (stereo partly drawn) | 20 nM | 
